Vif inh = HIV Vif self-association inhibitors, primary screen, imaging, HEK293T, single point. HEK293T cells, Vif self-association by quenched fluorescence, 24 h. inhibition, % at 7.49 µM. 340,000 compounds, 0.35% hits; in the data active = inhibition above about 50%, passing the limit was not always enough; inconclusive = no clear call, values can overlap the other calls; inactive = below about 31%
Wnt bcat act = Wnt/beta-catenin pathway activators, primary screen, cell-based, plate reader, single point. Wnt/beta-catenin reporter cell assay, activator. activation, % at 9.35 µM. 300,000 compounds, 1.2% hits. AID 743398, 2014; in the data active = activation above about 30%, passing the limit was not always enough; inconclusive = no clear call, values can overlap the other calls;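 also: 0% = neutral control wells and 100% = positive control wells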
esBAF inh = Bmi1 luciferase reporter increase in mESCs, primary screen, esBAF inhibitor project, mouse ES cells, Bmi1 luciferase knock-in, single point; 24 h; 100% = twice the neutral-well signal; reporter increase, % at 12.5 µM; 350,000 compounds, 2% hits; AID 602393, 2012; in the data active = activation above about 40%; inconclusive = no clear call, values can overlap the other calls;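 also: 0% = median of the plate's neutral control wells and 100% = double that signal; a rise in the Bmi1 reporter signal indicates esBAF inhibition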
Xi reactivation = activators of inactive X chromosome reactivation, primary screen, imaging, XiGFP fibroblasts, GFP high-content imaging, set 2; 360,000 compounds, 0.055% hits; XiGFP mouse fibroblasts, % GFP-positive cells imaging, 3 d; cells co-treated with 5-aza-dC sensitizer; scaled so ellipticine positive control = 100%; activation, % at 7.58 µM;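 active = mean normalized replicate activation at least 10% and every replicate at or above 10%; inconclusive = only one of the two criteria met; inactive = mean below 10% and not all replicates reach 10%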;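 also: 0% = median of on-plate neutral control wells and 100% = ellipticine 6 µM median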
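System: 68-5-11 XiGFP fibroblast line | Buffer or medium: DMEM containing 5-aza-dC | Compound: Single point | Times: Compounds 3 days, fix/stain 15 min at room temperature | Benchmarks: Positive control ellipticine, 6 µM final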
MITF TRPM1 HTS = activators of MITF-driven TRPM1 promoter reporter, primary screen, cell-based, SK-MEL-5, luciferase, single point; SK-MEL-5 TRPM1-promoter luciferase, 24 h; % of positive control, neutral wells = 0; activation, % at 12.5 µM; AID 588334, 2011; 300,000 compounds, 0.75% hits;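 active = mean activation of at least 80% with every replicate also reaching 80%; inconclusive = mean reaches 80% but some replicate falls short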;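 also: 0% = neutral control wells and 100% = parthenolide positive control wells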
* hit, by the source's call; ? = inconclusive; · = no result given; ! = not active in a repeat. An excerpt weighted towards active compounds, which were near 2.6% of everything screened.

SMILES | Vif inh | Wnt bcat act | esBAF inh | Xi reactivation | MITF TRPM1 HTS
O=C(Nc1cc(F)ccc1F)N[C@H]1CC[C@@H](CCn2cc(C3CC3)nn2)O[C@@H]1CO | · | · | -1 | 0 | ·
Cc1c(C(=O)Nc2ccncc2)sc2nc(-c3ccccc3)cn12 | -9 | 3 | -5 | 0 | ·
COc1ccc(N2C(=O)c3ccccc3NC2(C)C)cc1 | -3 | -1 | 5 | 1 | 47
Cc1ccnc(NC(=O)c2cc3cc(F)ccc3s2)c1 | -1 | 38* | 17 | 0 | 52
O=C(NNC(=S)Nc1ccc(Cl)cc1)c1ccccc1 | 0 | 0 | 31 | 0 | 32
C[C@H](CO)N1C[C@H](C)[C@H](CN(C)S(=O)(=O)c2ccc(F)cc2)Oc2c(NC(=O)Nc3ccc(C(F)(F)F)cc3)cccc2C1=O | · | · | -1 | -1 | ·
COc1cc(/C=N\NC(C)=O)ccc1OC/C=C/c1ccccc1 | 1 | -6 | 4 | 0 | -9
C[C@@H]1CN(C)C(=O)c2cccnc2O[C@H]1CN(C)S(C)(=O)=O | · | · | · | 0 | ·
O=C(COc1ccccc1)NCCSc1ccccc1 | -1 | 18 | 52* | · | ·
COCC(=O)N(C)C[C@H]1Oc2ncc(-c3ccccc3C)cc2C(=O)N([C@@H](C)CO)C[C@H]1C | · | · | 8 | -1 | ·
Cc1ccc(OCC(=O)Nc2cccc(O)c2)cc1C | · | 49* | 18 | · | 104*
O=C(c1ccco1)n1nc(-c2ccc(Cl)cc2)nc1NCc1ccco1 | -16 | -1 | 39 | · | ·
CCc1c(C)nc(SCC(=O)c2cccs2)c(C#N)c1C | · | · | 54* | · | 40
O=C(Nc1ccc2c(c1)OCCO2)c1cc2sccc2n1Cc1ccccc1 | -13 | 1 | 49* | · | 14
C/C(=N\Nc1nccnc1Cl)c1ccc(O)cc1 | 5 | 5 | 42* | 0 | ·
CC1C/C(=C/c2cccs2)C(=O)/C(=C/c2cccs2)C1 (stereo not drawn) | -1 | 2 | · | 0 | 15
O=C(O)c1ccc(/C=C(\c2nc3ccccc3[nH]2)c2nc3ccccc3s2)cc1 | 6 | 42* | · | 0 | -7
CC(O)(c1cccnc1)c1nc(-c2ccc3ccccc3c2)cs1 (stereo not drawn) | -17 | -3 | 57* | 0 | ·
O=C(Nc1ccccc1)c1cc2ccc3ccccc3c2s1 | -9 | 66* | 79* | 0 | 42
O=C(N/N=C\c1cccc(Cl)c1)c1n[nH]c2c1CCCC2 | 0 | ? | · | 0 | 100*
CNC(=O)C[C@@H]1CC[C@@H]2[C@@H](COc3ccc(NC(=O)C4CC4)cc3C(=O)N2C)O1 | · | · | 7 | 0 | ·
S=C(Nc1ccc2[nH]ccc2c1)NC1CCCCC1 | -2 | 29 | 66* | 0 | 59
Cc1ccc(O)c(-n2nc3ccccc3n2)c1 | 3 | 10 | 43* | 0 | ?
COc1ccc(C/C(C)=N/NC(=S)Nc2ccccc2)cc1 | -1 | 5 | 60* | 0 | 19
C[C@H]1CC(=O)N[C@@H](c2ccccc2)C/C=C\C[C@H](c2ccc3c(c2)OCO3)NC1=O | · | · | · | 0 | ·
SMILES | Vif inh | Wnt bcat act | esBAF inh | Xi reactivation | MITF TRPM1 HTS
C[C@H](CO)N1C[C@H](C)[C@H](CN(C)C)OCCCC[C@H](C)Oc2ccc(NS(=O)(=O)c3ccccc3)cc2C1=O | · | · | -2 | 0 | ·
O=C(c1ccc(F)cc1)N1CC[C@@H]2[C@@H](CO)Nc3ccc(C#CC4CC4)cc3[C@@H]21 | · | · | · | 0 | ·
O=C(CN1CCCCC1CO)c1ccc(OC(F)F)cc1 (stereo not drawn) | -4 | -2 | · | 0 | 0
C[C@@H]1CN([C@H](C)CO)C(=O)c2cc(NC(=O)Cc3ccccc3)ccc2O[C@H]1CN(C)C(=O)Nc1ccc2c(c1)OCO2 | · | · | 20 | 0 | ·
COc1ccc2c3c(n(C)c2c1)[C@@H](CO)N(Cc1ccccc1F)CC31CCN(CC2CC2)CC1 | · | · | · | 0 | ·
C=CCSC1=NNC(c2ccc(C(C)(C)C)cc2)=NN1 | 18 | 12 | 63* | 0 | 66
COCn1c(-c2ccc(OC)c(OC)c2)nc2ccccc21 | 15 | · | 47* | · | ·
CCOC(=O)c1cc(-c2ccccc2)sc1N | -1 | · | · | · | 61
CC(C)CC(=O)Nc1ccc2nn(-c3ccccc3)nc2c1 | -2 | ? | · | 1 | 99*
CCC(=O)N1C[C@@H](C)[C@@H](OC)CN(C)C(=O)c2cc(NS(C)(=O)=O)ccc2OC[C@H]1C | · | · | 4 | 0 | ·
COc1ccncc1-c1ccc(C2=CC(=O)CC(C)(C)C2=O)cc1 | · | 1 | 65* | 0 | ·
CC(=O)c1ccc(OCc2cc(C(=O)N3CCN4CCCC4C3)no2)cc1 (stereo not drawn) | 11 | 1 | 3 | 0 | -4
c1ccc(Cn2nnc(-c3ccccc3)n2)cc1 | 7 | 22 | 44* | · | 48
O=C(C1CCCC1)N1CC2(C1)[C@@H](c1ccccc1)[C@@H](CO)N2C(=O)NC1CCCC1 | · | · | · | 0 | ·
N#Cc1c(-c2ccccc2F)cc(C2CC2)nc1SCC(=O)c1cccs1 | 19 | -5 | -8 | 60* | 12
COc1ccc(-n2nc3ccc(N)cc3n2)cc1 | -4 | -1 | -59 | 0 | ·
COc1cccc(S(=O)(=O)N2C[C@@H](O)COC[C@@H]3O[C@H](CC(=O)NCCCN4CCOCC4)CC[C@H]32)c1 | · | · | 1 | 0 | ·
C=CCn1c(COc2ccccc2)nc2ccccc21 | -2 | 4 | 50* | 0 | 28
O=C(N/N=C/c1ccc(Br)s1)Nc1ccccc1 | -6 | -2 | 51* | 0 | 64
O=C1/C(=C\c2ccc([N+](=O)[O-])cc2)CCc2ccccc21 | 29 | 13 | · | 0 | 22
CC1CCN(c2ccc(C(=O)NCc3cccs3)cn2)CC1 | 3 | · | 59* | · | 77
CC(C)CC#Cc1ccc([C@@H]2[C@H](CO)N3C(=O)CN(C(=O)NC4CCCC4)C[C@@H]23)cc1 | · | · | · | 0 | ·
N#C/C(=N/Nc1ccc([N+](=O)[O-])cc1)C(=N)N1CCCCC1 | -3 | · | · | 0 | 101*
Cc1ccc(NC(=O)c2cc3ccccc3oc2=N)cc1 | -6 | 12 | -81 | 0 | -21
CC(C)C#Cc1ccc2c(c1)O[C@H](CN(C)C(=O)C1CCCCC1)[C@H](C)CN([C@H](C)CO)S2(=O)=O | · | · | 2 | -1 | ·
Nc1ccccc1-c1nc2ccccc2[nH]1 | -9 | 55* | 35 | · | 38
COc1ccc2c(c1)CCc1sc(NC(=O)c3ccco3)nc1-2 | 3 | · | 23 | · | 58

Screening results: PubChem, Broad Institute
